The nature of series [1]: Cytotoxicity against human Hep2 cells after 72 hrs by alamar blue assay. Type of series: cell-based. The following applies: HEp-2 cells. (Alamar Blue is a resazurin reagent that responds to reducing activity.)
In series [2] the test system is Staphylococcus aureus. Kind of series: Antibacterial activity against methicillin- and quinolone-resistant Staphylococcus aureus ATCC700699 after 24 hrs by microdilution method. Type of series: functional. Conditions: ATCC700699, 24 h. In short, it runs like this: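 Broth microdilution; MIC read as the lowest compound concentration that prevents visible bacterial growth after incubation at 37 °C for 18–24 h, and expressed in μg/mL.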
(In general: In broth dilution the organism is exposed to a series of concentrations in liquid medium.)

Another series deals with Escherichia coli. The series is described as follows: Antibacterial activity against Escherichia coli ATCC25922 after 24 hrs by microdilution method. Type of series: functional. Conditions: ATCC25922, 24 h. The method in brief: (§1)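 MIC taken as the lowest concentration with no visible bacterial growth after 18-24 h at 37 °C, given in μg/mL; modal value of multiple experiments.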

Series [3] concerns Staphylococcus aureus. The series is described as follows: Antibacterial activity against methicillin-sensitive Staphylococcus aureus ATCC 29213 after 24 hrs by microdilution method. Type of series: functional. The following applies: ATCC 29213, 24 h. The method in brief:
as §1

The text below walks through data of ChEMBL document CHEMBL1772978, “Exploration of the activity of 7-pyrrolidino-8-methoxyisothiazoloquinolones against methicillin-resistant Staphylococcus aureus (MRSA)” (J Med Chem, 2011).

Structures are written as SMILES. In brackets after ≈: the same amount, converted by molar mass.

As for `COc1c(N2CC[C@H](C(C)(C)N)C2)c(F)cc2c(=O)c3c(=O)[nH]sc3n(C3CC3)c12`, half-maximal cytotoxicity in series [1] (CC50 at 72 h) was put at 61 µM. In addition, the MIC (commonly the least concentration at which growth counts as inhibited) against Staphylococcus aureus [2] was 2 µg/mL (≈ 4.62 µM); against Escherichia coli it was 0.13 µg/mL (≈ 0.301 µM); against Staphylococcus aureus [3] it was 0.03 µg/mL (≈ 0.0694 µM).

With `CNC(C)(C)[C@@H]1CCN(c2c(F)cc3c(=O)c4c(=O)[nH]sc4n(C4CC4)c3c2OC)C1`, half-maximal cytotoxicity in series [1] (CC50 at 72 h) was put at 28 µM. For the same compound, the MIC was 0.13 µg/mL (≈ 0.291 µM) with Staphylococcus aureus [2], 0.13 µg/mL (≈ 0.291 µM) against Escherichia coli and 0.008 µg/mL (≈ 0.0179 µM) against Staphylococcus aureus [3].

In the case of `CCNC(C)(C)[C@@H]1CCN(c2c(F)cc3c(=O)c4c(=O)[nH]sc4n(C4CC4)c3c2OC)C1`, the CC50 (as a rule, the concentration at which the toxic effect on the cells reaches its halfway point) at 72 h in series [1] is 50 µM. For the same compound, the MIC was 0.5 µg/mL (≈ 1.09 µM) against Staphylococcus aureus [2], 0.13 µg/mL (≈ 0.282 µM) with Escherichia coli and 0.02 µg/mL (≈ 0.0434 µM) against Staphylococcus aureus [3].

In series [1], `COc1c(N2CC[C@@H](C(C)(C)NCCF)C2)c(F)cc2c(=O)c3c(=O)[nH]sc3n(C3CC3)c12` had a cytotoxic concentration (CC50) at 72 h of 19 µM. Further, the MIC turned out to be 0.06 µg/mL (≈ 0.125 µM) in the series with Staphylococcus aureus [2], 0.06 µg/mL (≈ 0.125 µM) in the series with Escherichia coli and 0.004 µg/mL (≈ 0.00836 µM) against Staphylococcus aureus [3].

Compound `COc1c(N2CC[C@@H](C(C)(C)NCC(C)C)C2)c(F)cc2c(=O)c3c(=O)[nH]sc3n(C3CC3)c12` yielded a 50% cytotoxic concentration (CC50) at 72 h in series [1] of 88 µM. The figures for the MIC in the series on Staphylococcus aureus [2], in the series on Escherichia coli and with Staphylococcus aureus [3] were 2 µg/mL (≈ 4.09 µM), 1 µg/mL (≈ 2.05 µM) and 0.06 µg/mL (≈ 0.123 µM), respectively.

`COc1c(N2CC[C@@H](C(C)(C)N(C)C)C2)c(F)cc2c(=O)c3c(=O)[nH]sc3n(C3CC3)c12` registered a CC50 at 72 h in series [1] of 90 µM. Moreover, the MIC was determined as 1 µg/mL (≈ 2.17 µM) with Staphylococcus aureus [2], 0.13 µg/mL (≈ 0.282 µM) against Escherichia coli and 0.06 µg/mL (≈ 0.13 µM) with Staphylococcus aureus [3].

In series [1], `COc1c(N2CC[C@@H](C3(N)CC3)C2)c(F)cc2c(=O)c3c(=O)[nH]sc3n(C3CC3)c12` came in with a CC50 at 72 h of 4 µM. Also, the MIC turned out to be 0.06 µg/mL (≈ 0.139 µM) in the series with Staphylococcus aureus [2], 0.008 µg/mL (≈ 0.0186 µM) with Escherichia coli and 0.001 µg/mL (≈ 0.00232 µM) in the series with Staphylococcus aureus [3].

Regarding `CC[C@@H](NC)[C@@H]1CCN(c2c(F)cc3c(=O)c4c(=O)[nH]sc4n(C4CC4)c3c2OC)C1`, the CC50 at 72 h in series [1] came to 58 µM. For the same compound, the results for the MIC against Staphylococcus aureus [2], against Escherichia coli and against Staphylococcus aureus [3] were 2 µg/mL (≈ 4.48 µM), 0.13 µg/mL (≈ 0.291 µM) and 0.03 µg/mL (≈ 0.0672 µM), respectively.

In series [1], `O=c1[nH]sc2c1c(=O)c1cc(F)c(N3CCNCC3)cc1n2C1CC1` registered a CC50 at 72 h of 7 µM. Moreover, the MIC against Staphylococcus aureus [2] came to 4 µg/mL (≈ 11.1 µM); in the series with Escherichia coli, 0.004 µg/mL (≈ 0.0111 µM); in the series with Staphylococcus aureus [3], 0.06 µg/mL (≈ 0.166 µM).

Take `COc1c(N2CC[C@H](C(C)N)C2)c(F)cc2c(=O)c3c(=O)[nH]sc3n(C3CC3)c12` (mixture of isomers): the MIC is 1 µg/mL against Staphylococcus aureus [2], 0.06 µg/mL in the series on Escherichia coli and 0.03 µg/mL in the series on Staphylococcus aureus [3].

With `COc1c(N2CC[C@@H](C(C)NCC(F)(F)F)C2)c(F)cc2c(=O)c3c(=O)[nH]sc3n(C3CC3)c12` (mixture of isomers), the CC50 at 72 h in series [1] came to 41 µM. The MIC with Staphylococcus aureus [2] amounted to 4 µg/mL; in the series with Staphylococcus aureus [3] it was 0.13 µg/mL.

With `COc1c(N2CC[C@H](C(C)NC3CC3)C2)c(F)cc2c(=O)c3c(=O)[nH]sc3n(C3CC3)c12` (mixture of isomers), it took 43 µM to reach half-maximal cytotoxicity in series [1] (CC50 at 72 h). Moreover, the MIC against Staphylococcus aureus [2] came to 0.13 µg/mL; in the series on Escherichia coli, 0.13 µg/mL; against Staphylococcus aureus [3] it was 0.02 µg/mL.

`COc1c(N2CC[C@@H](C(C)NCC3CC3)C2)c(F)cc2c(=O)c3c(=O)[nH]sc3n(C3CC3)c12` (mixture of isomers) returned a CC50 at 72 h in series [1] of 43 µM. For the same compound, the MIC is 0.5 µg/mL in the series with Staphylococcus aureus [2], 0.25 µg/mL against Escherichia coli and 0.03 µg/mL against Staphylococcus aureus [3].

For the compound `COc1c(N2CC[C@@H](C(C)NC3CCCC3)C2)c(F)cc2c(=O)c3c(=O)[nH]sc3n(C3CC3)c12` (mixture of isomers), in series [1], it took 42 µM to reach half-maximal cytotoxicity (CC50 at 72 h). Further, the MIC against Staphylococcus aureus [2] was determined as 4 µg/mL; in the series with Staphylococcus aureus [3], 0.06 µg/mL.

For the compound `COc1c(N2CC[C@@H](C(C)N(C)C)C2)c(F)cc2c(=O)c3c(=O)[nH]sc3n(C3CC3)c12` (mixture of isomers), the CC50 at 72 h in series [1] came out at 40 µM. The MIC against Staphylococcus aureus [2] was 1 µg/mL; with Escherichia coli, 0.06 µg/mL; with Staphylococcus aureus [3], 0.03 µg/mL.

As to `CC[C@H](NC)[C@@H]1CCN(c2c(F)cc3c(=O)c4c(=O)[nH]sc4n(C4CC4)c3c2OC)C1` (mixture of isomers), in series [1], the half-maximal cytotoxic concentration (CC50) at 72 h worked out at 29 µM. For the same compound, the MIC in the series on Staphylococcus aureus [2] was 0.5 µg/mL; with Escherichia coli it was 0.06 µg/mL; in the series with Staphylococcus aureus [3], 0.008 µg/mL.

In series [1], `COc1c(N2CC[C@@H](C(N)c3nccs3)C2)c(F)cc2c(=O)c3c(=O)[nH]sc3n(C3CC3)c12` (mixture of isomers) yielded a CC50 at 72 h of 5 µM. The results for the MIC in the series with Staphylococcus aureus [2], against Escherichia coli and in the series on Staphylococcus aureus [3] were 0.06 µg/mL, 0.13 µg/mL and 0.004 µg/mL, respectively.

In turn, `COc1c(N2CC[C@@H](C(N)c3ncco3)C2)c(F)cc2c(=O)c3c(=O)[nH]sc3n(C3CC3)c12` (mixture of isomers) yielded a CC50 at 72 h in series [1] of 5 µM. For the same compound, the MIC was 0.25 µg/mL in the series with Staphylococcus aureus [2], 0.06 µg/mL with Escherichia coli and 0.004 µg/mL against Staphylococcus aureus [3].

In turn, `COc1c(N2CC[C@@H](C(N)c3ccccn3)C2)c(F)cc2c(=O)c3c(=O)[nH]sc3n(C3CC3)c12` (mixture of isomers) came in with a cytotoxic concentration (CC50) at 72 h in series [1] of 1 µM. Moreover, the MIC amounted to 0.13 µg/mL against Staphylococcus aureus [2], 0.06 µg/mL with Escherichia coli and 0.008 µg/mL against Staphylococcus aureus [3].
